Experimental data from the RNAGym collection of RNA variant scans (doi:10.1126/science.aae0568).
Fewer inactive variants are shown than the library holds.

B1: tRNA (parent)
chain: GUUCCGUUGGCGUAAUGGUAACGCGUCUCCCUCCUAAGGAGAAGACUGCGGGUUCGAGUCCCGUACGGAACG

Variants of: B1
Assay: yeast fitness relative to wild type (ratio to wild type); higher = fitter; tRNA-Arg(CCU), competitive growth, 37 C, YPD
Method in brief: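 The tRNA-Arg(CCU) gene variants were made by chemical synthesis with a 3% per-site mutation rate at 69 sites and inserted at the native genomic locus of Saccharomyces cerevisiae. After pooling, the strains were competed in YPD at 37°C for 24 hours in six parallel replicates. Gene amplicons from the start population and each end population were read by 100-nucleotide paired-end sequencing, and Darwinian fitness relative to wild type was taken from genotype frequency changes. Genotypes needed ≥ 100 starting reads, and estimates < 0.5 were set to 0.5.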

Variant | yeast fitness
C30A A57G A70U | 0.765
C30A A57U C61A A69G | ≤ 0.5
C30A A57U C61U A69G | ≤ 0.5
C30A A65C C66U | ≤ 0.5
C30A A65G G67C | 0.526
C30A A69U | 0.963
C30A A70G | 0.983
C30A A70U | 1.02
C30A C31A | 0.611
C30A C31A G38A C49U G52A C66U | ≤ 0.5
C30A C31G | 1
C30A C31G C49A C60U G67A | 0.526
C30A C31G G38C A57C | ≤ 0.5
C30A C31G G67C | 0.546
C30A C31G U32A C60U | ≤ 0.5
C30A C31U A36G C55U | ≤ 0.5
C30A C31U A36G G50A C66U | ≤ 0.5
C30A C31U A42C | 0.943
C30A C31U A45C C49U C55G | ≤ 0.5
C30A C31U A45C C55G | 0.522
C30A C31U A45C C55G C60A | ≤ 0.5

Variant | yeast fitness
C30A C31U C33U A37C | ≤ 0.5
C30A C31U C66U A69U | ≤ 0.5
C30A C33A C62A | ≤ 0.5
C30A C33G A45U U59C | 0.543
C30A C33U | 0.738
C30A C34A | 0.76
C30A C34A A43C C62U | ≤ 0.5
C30A C34A C49U | ≤ 0.5
C30A C34G A45U | ≤ 0.5
C30A C34G A65U | ≤ 0.5
C30A C34G C60A U64A | 0.541
C30A C34U | 0.752
C30A C34U G58C | ≤ 0.5
C30A C46A G56A A69U | ≤ 0.5
C30A C46G G51A | 0.593
C30A C46G G56A | 0.74
C30A C46U | 0.939
C30A C46U G52C | 0.568
C30A C46U G52C C66U | ≤ 0.5
C30A C49A A57U A70G | 0.509
C30A C49A C61U | ≤ 0.5

Variant | yeast fitness
C30A C49G | 0.798
C30A C49U | 0.898
C30A C49U A69U | 0.682
C30A C55G | 0.596
C30A C55G A57C C62G G68C | 0.513
C30A C55U | 0.686
C30A C55U A70C | 0.545
C30A C60G | 0.635
C30A C60U | 0.727
C30A C61A | 0.721
C30A C61A A65G C66G A70G | ≤ 0.5
C30A C61G | 0.651
C30A C61U C62A A70G | ≤ 0.5
C30A C62A | 0.589
C30A C62A A70G | 0.547
C30A C62U A70U | 0.709
C30A G38A | 0.783
C30A G38A A42U | ≤ 0.5
C30A G38A C55A A65C | 0.58
C30A G38A G44A | ≤ 0.5
C30A G39A U47A G63C | 0.528

Variant | yeast fitness
C30A G39C | 0.656
C30A G39C A57G | ≤ 0.5
C30A G41A A42C G50C A70G | ≤ 0.5
C30A G41C A45G G67C | ≤ 0.5
C30A G41C A69C | 0.598
C30A G44A A45C | ≤ 0.5
C30A G44C | 0.795
C30A G44C U59A A69U | 0.65
C30A G48A | 1.06
C30A G50A | 0.677
C30A G50A A69C | 0.675
C30A G50A G56A | 0.742
C30A G50A G67A | 0.543
C30A G50C A69U | ≤ 0.5
C30A G51A G52A U53C G56A C61G | ≤ 0.5
C30A G51A G67U | ≤ 0.5
C30A G52A A57U | ≤ 0.5
C30A G52C A69C | ≤ 0.5
C30A G56U A65G C66U | ≤ 0.5
C30A G58C | 1
